Reference: ChEMBL document CHEMBL4699545, “Non-cytotoxic 1,2,3-triazole tethered fused heterocyclic ring derivatives display Tax protein inhibition and impair HTLV-1 infected cells” (Bioorg Med Chem, 2020)
Calls of active or inactive are those of the source. The calls are words filed in the database; no cut-off is given here.

Columns and labels:
[1] = test system: MT2; experiment: Cell cycle arrest in human MT2 cells infected with HTLV-1 assessed as accumulation at G2/M phase at 50 uM incubated for 72 hrs by RNaseA/propidium iodide staining based FACSCalibur flow cytometry; assay type: functional
In short: (§1)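 MT-2 cells (3 × 10⁵/well) exposed to compound (300 µM stock, 100 µl added to 500 µl cells) for 72 h at 37 °C, 5% CO₂. Cells were PBS-washed and fixed in ice-cold 70% ethanol overnight at -20 °C, then RNase A treated 30 min at 37 °C and PI stained. 10,000 events were acquired and phase percentages modelled. Triplicate, mean ± SD; one-way ANOVA/Tukey versus 0.5% DMSO.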

[2] = test system: MT2; experiment: Cytotoxicity against human MT2 cells infected with HTLV-1 assessed as reduction in metabolic activity at 50 uM incubated for 72 hrs in presence of resazurin by resazurin reduction method relative to control; assay type: functional
In short: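 MT-2 cells incubated with compound at a final 50 µM in 0.5% DMSO for 72 h at 37 °C, 5% CO₂. Resazurin (10 µM) was added for the final 4 h and fluorescence read at 590 nm; medium-only wells gave background. RFU normalized between 0.5% DMSO (0) and 20 µM etoposide (100) controls. Three independent days.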

[3] = test system: Huh-7; experiment: Cytotoxicity against human Huh-7 cells assessed as reduction in cell viability by measuring viability index at 50 uM after 72 hrs in presence of resazurin by resazurin reduction method; assay type: cell-based; conditions: huh-7, 72 h
In short: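 Huh-7 cells (3.6 × 10⁴ cells/mL) were exposed to twofold serial dilutions in PBS, 10 points from 50 µM, for 72 h at 37 °C, 5% CO₂. Resazurin (10 µM) was added for the final 4 h and fluorescence read. Viability = RFU treated / mean RFU of 0.5% DMSO wells.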

[4] = test system: MT2; experiment: Induction of apoptosis in human MT2 cells infected with HTLV-1 assessed as activation of caspase-3/7 at 50 uM measured after 72 hrs by CellEvent caspase 3/7 green detection reagent based assay; assay type: functional, cell-based
In short: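 MT-2 cells (3 × 10⁵/well) were exposed to compound (300 µM stock, 100 µl into 500 µl) for 72 h at 37 °C, 5% CO₂. CellEvent caspase-3/7 green reagent was added for 45 min at room temperature in the dark. 10,000 events were acquired, and the percentage of active caspase-3/7⁺ cells was taken within an FSC/SSC live-cell gate. Triplicate, mean ± SD, ANOVA/Tukey versus 0.5% DMSO.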

[5] = test system: MT2; experiment: Induction of apoptosis in human MT2 cells infected with HTLV-1 at 50 uM measured after 72 hrs by annexinV-Cy5/propidium iodide staining based FACSCalibur flow cytometry; assay type: functional, cell-based
In short: (§2)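 MT-2 cells (3 × 10⁵/well) were treated for 72 h at 37 °C, 5% CO₂, then stained with annexin-V Cy5/PI per kit. Within an FSC/SSC live-cell gate, total annexin-V⁺ cells (early PI⁻ plus late PI⁺) were counted by flow cytometry. 0.5% DMSO served as negative control and etoposide 20 µM as positive. Triplicate, mean ± SD, ANOVA/Tukey.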

[6] = test system: MT2; experiment: Cell cycle arrest in human MT2 cells infected with HTLV-1 assessed as accumulation at S phase at 50 uM incubated for 72 hrs by RNaseA/propidium iodide staining based FACSCalibur flow cytometry; assay type: functional; in short: as §1
[7] = test system: MT2; experiment: Cell cycle arrest in human MT2 cells infected with HTLV-1 assessed as accumulation at G0/G1 phase at 50 uM incubated for 72 hrs by RNaseA/propidium iodide staining based FACSCalibur flow cytometry; assay type: functional; in short: as §1
[8] = Effect on HTLV-1 Tax expression in lentiviral pLVX-TET3G transduced human Jurkat LTR-GFP inducible Tax assessed as doxycyclin-treated GFP negative PI positive dead cells at 50 uM after 72 hrs by flow cytometry (reference value: 16.82 +/- 3.37 %)
[9] = test system: MT2; experiment: Induction of apoptosis in human MT2 cells infected with HTLV-1 at 50 uM measured after 72 hrs by annexinV-Cy5/propidium iodide staining based FACSCalibur flow cytometry (reference value: 18.7 +/- 5.33 %); assay type: functional; in short: as §2
[10] = test system: MT2; experiment: Cytotoxicity against human MT2 cells infected with HTLV-1 assessed as reduction in metabolic activity at 20 uM incubated for 72 hrs in presence of resazurin by resazurin reduction method; assay type: functional, cell-based
In short: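 Reference etoposide at 20 µM (final, 0.5% DMSO) served as the positive control in the MT-2 resazurin screen. Cells were incubated 72 h, with 10 µM resazurin added for the last 4 h, and fluorescence read at 590 nm. Three independent days.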

[11] = test system: MT2; experiment: Cell cycle arrest in human MT2 cells infected with HTLV-1 assessed as accumulation at G2/M phase at 20 uM incubated for 72 hrs by RNaseA/propidium iodide staining based FACSCalibur flow cytometry; assay type: functional
In short: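 Etoposide 20 µM used as reference in MT-2 cell cycle assay: 3 × 10⁵ cells/well, 72 h at 37 °C. Ethanol fixation (70%, overnight -20 °C), RNase A 30 min at 37 °C, then PI staining. 10,000 events acquired by flow cytometry and G0/G1, S and G2/M fractions modelled. Triplicate, mean ± SD.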

SMILES | Activity [1] | inhibition at 50 µM [2] | Growth_index [3] | Activity [4] | Activity [5] | Activity [6] | Activity [7] | GFP-PI+ dead cells % [8] | Activity [9] | inhibition [10] | Activity [11]
COc1cc2ncnc(NCc3cn(CC4CCN(Cc5ccccc5)CC4)nn3)c2cc1OC | inactive | ≥ 70% | 0.65 | Active | Active | inactive | inactive | – | – | – | –
c1ccc(CN2CCC(Cn3cc(CNc4ncnc5ccccc45)nn3)CC2)cc1 | inactive | ≥ 70% | – | – | – | inactive | inactive | – | – | – | –
COc1cc2ncnc(NCc3cn(CCNc4ccnc5cc(Cl)ccc45)nn3)c2cc1OC | inactive | ≥ 70% | 0 | Active | Active | inactive | inactive | 90.98% | – | – | –
O=C(Cn1cc(CSc2nc3ccccc3[nH]2)nn1)N1CCN(Cc2ccccc2)CC1 | inactive | ≥ 70% | – | – | – | inactive | inactive | – | – | – | –
Cc1cc(=O)oc2cc(OCc3cn(CC4CCN(Cc5ccccc5)CC4)nn3)ccc12 | inactive | ≥ 70% | 0.61 | Active | Active | inactive | inactive | – | 39.96% | – | –
Clc1ccc2c(NCCn3cc(CNc4ncnc5ccccc45)nn3)ccnc2c1 | inactive | ≥ 70% | 0 | Active | Active | inactive | inactive | 44.88% | – | – | –
COc1cc([C@@H]2c3cc4c(cc3[C@@H](O[C@@H]3O[C@@H]5CO[C@@H](C)O[C@H]5[C@H](O)[C@H]3O)[C@H]3COC(=O)[C@H]23)OCO4)cc(OC)c1O | – | – | – | – | – | – | – | – | – | Active | inactive
O=C1c2ccccc2C(=O)N1Cc1cn(CCNc2ccnc3cc(Cl)ccc23)nn1 | – | ≥ 70% | 0.85 | – | – | Active | – | – | – | – | –
O=C(Cn1cc(CNc2ncnc3ccccc23)nn1)N1CCN(Cc2ccccc2)CC1 | inactive | ≥ 70% | – | – | – | inactive | inactive | – | – | – | –
